Measured values from different studies.
Target: Dual specificity protein kinase CLK3 (CLK3, Homo sapiens, UniProt P49761)

SMILES | effect on | action | technique | concentration | measurement | value
COc1cc(Cl)c(C(=O)N[C@@H](CN[C@H]2CC[C@@H](N)CC2)Cc2ccc(C#N)cc2)cc1-c1ccc(CN[C@H](C)c2ccc(C)cc2)o1 | enzyme activity | inhibitor | – | 1 µM | remaining activity | 99%
COc1ccc2c(O[C@@H]3C[C@H]4C(=O)N[C@]5(C(=O)O)CC5/C=C\CCCCC[C@H](NC(=O)OC5CCCC5)C(=O)N4C3)cc(-c3csc(NC(=O)C(C)C)n3)nc2c1C (stereo partly shown) | cell-free assay | – | competition with immobilised ligand | 1 µM | remaining binding | 100%
CN1CC(Oc2cnc(C#N)cc2-c2ccn3nc(NC(=O)C4CC4)cc3c2)C1 | enzyme activity | inhibitor | – | 1 µM | inhibition | -5%
CCS(=O)(=O)c1cc2cc(C[C@](O)(CC(C)(C)c3ccc(F)cc3C(N)=O)C(F)(F)F)[nH]c2cn1 | cell-free assay | – | competition with immobilised ligand | 1 µM | remaining binding | 100%
CCOc1cc(-c2nncn2C)ccc1Nc1ncc2cc(C)nc(NCC(C)(C)C)c2n1 | enzyme activity | inhibitor | FRET | 1 µM | inhibition | < 15%
Cn1c2c(c3ccc(Cl)c(Cl)c31)C(C#N)C(C)(C)NC2=O (stereo not shown) | thermal stability | – | DSF | 10 µM | ΔTm | 1.9 °C
CCC(=N\O)/C(C)=C/c1ccc(F)cc1 | cell-free assay | – | competition with immobilised ligand | 1 µM | remaining binding | 73%
Cc1cc(NC(=O)c2cccc3cc(-c4cccc5[nH]nc(N)c45)ccc23)ccc1F | enzyme activity | inhibitor | – | 0.1 µM | activity vs control | 97%
Cn1c2c(c3ccc(Cl)c(Cl)c31)C(C#N)C1(CCCCC1)NC2=O (racemic) | thermal stability | – | DSF | 10 µM | ΔTm | 0.4 °C
C[S+]([O-])c1ccc(-c2nc(-c3ccncc3)c(-c3ccc(F)cc3)[nH]2)cc1 (stereo not shown) | cell-free assay | – | – | 0.5 µM | remaining signal | 99.1%
O=C(O)[C@@H]1[C@@H](Cn2nnc3ccccc3c2=O)CC[C@H]1C(=O)c1ccc(OCCC2CCOCC2)cc1 | cell-free assay | – | competition with immobilised ligand | 1 µM | remaining binding | 91%
CCC1(CC)NC(=O)c2c(c3ccc(Cl)c(Cl)c3n2C)C1C#N (stereo not shown) | thermal stability | – | DSF | 10 µM | ΔTm | 0.3 °C
COc1cc2ncnc(Nc3ccc(Oc4ccccc4)cc3C)c2cc1OC | enzyme activity | inhibitor | – | 1 µM | inhibition | 5%
O=C(NC[C@@H]1[C@H]2CN(C(=O)OCc3cc(C(F)(F)F)cc(C(F)(F)F)c3)C[C@@H]12)c1ccc2[nH]nnc2c1 | cell-free assay | – | competition with immobilised ligand | 1 µM | remaining binding | 78%
O=C1Nc2ccc(Cl)cc2C1=Cc1cc(Cl)c(O)c(Cl)c1 | cell-free assay | – | – | 0.5 µM | remaining signal | 90.9%
Cc1ccc(Nc2nccc(N(C)c3ccc4c(C)n(C)nc4c3)n2)cc1S(N)(=O)=O | enzyme activity | inhibitor | – | 10 µM | inhibition | 32%

SMILES | effect on | action | technique | concentration | measurement | value
O=C(Nc1cnn(-c2csc(C(=O)NC3COC3)c2)c1)Nc1ccccc1Cl | enzyme activity | inhibitor | – | 5 µM | remaining activity | 120%
CC(C)(C)c1nc(-c2cccc(NS(=O)(=O)c3c(F)cccc3F)c2F)c(-c2ccnc(N)n2)s1 | enzyme activity | inhibitor | radiometric | 1 µM | remaining activity | 74%
CNC(=O)c1cc(Oc2ccc(NC(=O)Nc3ccc(Cl)c(C(F)(F)F)c3)cc2)ccn1 | enzyme activity | inhibitor | – | 10 µM | inhibition | 13%
Oc1cccc(-c2nc(N3CCOCC3)c3oc4ncccc4c3n2)c1 | cell-free assay | – | – | 0.5 µM | remaining signal | 93.1%
CCCOc1ccc(OC)c(F)c1C(=O)c1ccc(C(=O)N[C@@H]2CNC[C@H]2NC(=O)c2ccc3[nH]ncc3c2)cc1 | enzyme activity | inhibitor | – | 10 µM | remaining activity | 105%
C[C@@]1(Cc2ccc(C#N)cc2)C(=O)N(c2cc(Cl)cc(Cl)c2)c2ncc(C(=O)NC3(c4nc(C5CCC5)no4)CC3)n21 | cell-free assay | – | competition with immobilised ligand | 1 µM | remaining binding | 100%
COc1cc2c(N3CCN(C(=O)Nc4ccc(OC(C)C)cc4)CC3)ncnc2cc1OCCCN1CCCCC1 | cell-free assay | – | – | 0.5 µM | remaining signal | 93.4%
O=C(N[C@H]1CCCCC/C=C\C2C[C@@]2(C(=O)O)NC(=O)[C@@H]2C[C@@H](Oc3ccncc3)CN2C1=O)OC1CCCC1 (stereo partly shown) | binding | – | competition with immobilised ligand | 1 µM | remaining binding | 93%
Cc1sc(C(=O)NC2COC2)cc1-n1cc(NC(=O)Nc2c(F)cccc2Cl)cn1 | enzyme activity | inhibitor | – | 10 µM | remaining activity | 99.6%
CC(C)(O)[C@H]1CC[C@H](Nc2ccc3ncc(-c4cccc(C(F)(F)F)c4)n3n2)CC1 | enzyme activity | inhibitor | – | 1 µM | remaining activity | 59.3%
Cn1c2c(c3ccc(Cl)c(Cl)c31)C(C#N)C1(CCNCC1)NC2=O (racemic) | thermal stability | – | DSF | 10 µM | ΔTm | 2.2 °C
Cc1ccc(C(=O)Nc2ccc(CN3CCN(C)CC3)c(C(F)(F)F)c2)cc1C#Cc1cnc2cccnn12 | enzyme activity | inhibitor | – | 23.5 nM | remaining activity | 77%
N#CCCc1ccc2c(c1)-c1[nH]c3ccc([N+](=O)[O-])cc3c1CC(=O)N2 | cell-free assay | – | – | 0.5 µM | remaining signal | 108%
Nc1cnc(N2CCc3cc(S(=O)(=O)Nc4c(F)cc(Cl)cc4F)cc(N4CCCC4=O)c32)nc1 | cell-free assay | – | competition with immobilised ligand | 1 µM | remaining binding | 74%
CCN(CC)CCNC(=O)c1c(C)[nH]c(/C=C2\C(=O)Nc3ccc(F)cc32)c1C | enzyme activity | inhibitor | – | 0.3 µM | inhibition | -1%
